One compound from ChEMBL document CHEMBL3861974, “Discovery of a Selective Aurora A Kinase Inhibitor by Virtual Screening” (J Med Chem, 2016) can be followed below.

For experiment [1], the target named is T1, Aurora kinase A (Homo sapiens, UniProt O14965).
T1 sequence (O14965 whole entry): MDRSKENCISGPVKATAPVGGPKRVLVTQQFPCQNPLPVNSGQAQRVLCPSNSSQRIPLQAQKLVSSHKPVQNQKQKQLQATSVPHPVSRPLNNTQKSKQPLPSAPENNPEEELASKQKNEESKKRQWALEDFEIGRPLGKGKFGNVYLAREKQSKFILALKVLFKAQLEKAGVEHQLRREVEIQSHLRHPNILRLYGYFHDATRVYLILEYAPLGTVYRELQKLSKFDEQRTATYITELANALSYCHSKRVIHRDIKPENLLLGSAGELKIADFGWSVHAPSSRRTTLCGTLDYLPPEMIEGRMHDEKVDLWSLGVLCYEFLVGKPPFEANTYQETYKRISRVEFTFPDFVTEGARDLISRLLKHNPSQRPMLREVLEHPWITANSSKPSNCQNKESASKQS
The experiment in a line: Inhibition of Aurora A kinase autophosphorylation at Thr288 in human HeLa Kyoto cells incubated for 20 hrs. It is filed as cell-based.

Experiment [2] concerns the target T2, Aurora kinase A (Homo sapiens) (UniProt O14965).
T2 sequence (whole entry): T1 sequence (O14965 whole entry)
The experiment in a line: Binding affinity to His-tagged human Aurora A kinase ([…] residues) expressed in Escherichia coli BL21 (DE3) Rosetta cells assessed as reduction in Aurora A binding to TPX-labeled human TPX2 N-terminal domain (1 to 43 residues) at 125 uM incubated for 30 mins by microscale thermophoresis method. For orientation: Microscale thermophoresis detects binding through changes in fluorescence in a small temperature gradient.

Experiment [3] is described as follows: Glutathione reactivity at 30 uM assessed as GSH adduct formation after 24 hrs in presence of 5 mM GSH, pH 7.4 buffer at 37 degC by LC-MS method. In outline: (§1)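 Test compound at 30 µM was incubated with 5 mM GSH in H2O/CH3CN (4:1) at 37 °C and followed by LC-MS over 24 h. The GSH adduct was identified by MS. Parent was quantified by integrating its 310 nm absorption peak against 9-methylcarbazole as internal control. Values are the average of two independent experiments.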

Experiment [4] in a line: Glutathione reactivity at 30 uM assessed as retention time for GSH adduct formation after 24 hrs in presence of 5 mM GSH, pH 7.4 buffer at 37 degC by LC-MS method. In outline:
as §1

Experiment [5] deals with HeLa Kyoto. Put plainly: Increase in mitotic index in human HeLa Kyoto cells incubated for 20 hrs. It is filed as functional, cell-based. In outline:
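HeLa Kyoto cells were incubated overnight with compound, and the fraction of mitotic cells was scored. The experiment was repeated twice; mean ± SD.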

Experiment [6] deals with T3, Aurora kinase C (Homo sapiens, UniProt Q9UQB9).
T3 sequence (Q9UQB9 whole entry): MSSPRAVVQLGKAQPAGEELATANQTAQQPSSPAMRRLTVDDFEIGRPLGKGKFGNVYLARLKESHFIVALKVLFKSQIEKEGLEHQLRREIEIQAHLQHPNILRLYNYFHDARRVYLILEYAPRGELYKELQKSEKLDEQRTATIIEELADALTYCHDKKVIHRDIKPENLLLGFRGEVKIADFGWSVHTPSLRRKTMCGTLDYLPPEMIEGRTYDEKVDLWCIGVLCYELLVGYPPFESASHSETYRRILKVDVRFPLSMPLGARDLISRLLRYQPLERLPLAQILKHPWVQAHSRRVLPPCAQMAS
Put plainly: Binding affinity to human Aurora C kinase expressed in Escherichia coli BL21 cells incubated for 1 hr by active site directed binding competition assay. In outline:
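Kinome scan of 456 kinases using an active-site-directed binding competition assay, followed by determination of binding affinities (Kd). Aurora B in this scan was free enzyme without INCENP.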

Experiment [7] deals with T4, Aurora kinase B (Homo sapiens, UniProt Q96GD4). Put plainly: Inhibition of Aurora B kinase in human HeLa Kyoto cells assessed as effect on distribution of phspho-histone H3 ser10 level incubated for 20 hrs.
The species named for experiment [8] is Homo sapiens. The experiment in a line: Selectivity index, ratio of IC50 for Aurora-B/INCENP (unknown origin) to IC50 for His-tagged human Aurora A kinase ([…] residues) expressed in Escherichia coli BL21 (DE3) Rosetta cells.
Experiment [9] has as its target T1, Aurora kinase A. The experiment in a line: Inhibition of His-tagged human Aurora A kinase ([…] residues) expressed in Escherichia coli BL21 (DE3) Rosetta cells using biotinylated STK2 substrate incubated for 30 mins in presence of 2 uM TPX2 by HTRF assay. In outline: (§2)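 Biochemical kinase inhibition was read by HTRF with 20 µM ATP. Aurora B was assayed as its complex with the activator INCENP. For Aurora A, IC50 curves were recorded at different TPX2 concentrations.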
(TR-FRET usually uses a lanthanide donor and a delayed reading to cut background.)

For experiment [10], the target named is T1, Aurora kinase A. Put plainly: Inhibition of His-tagged human Aurora A kinase ([…] residues) expressed in Escherichia coli BL21 (DE3) Rosetta cells using biotinylated STK2 substrate incubated for 30 mins in presence of 0.002 uM TPX2 by HTRF assay. In a few lines:
as §2

Experiment [11] addresses T1, Aurora kinase A. Put plainly: Inhibition of His-tagged human Aurora A kinase ([…] residues) expressed in Escherichia coli BL21 (DE3) Rosetta cells using biotinylated STK2 substrate incubated for 30 mins by HTRF assay.
Experiment [12] deals with T4, Aurora kinase B. Put plainly: Inhibition of Aurora B kinase in human HeLa Kyoto cells assessed as induction of accumulation of cells at 8N DNA contant incubated for 48 hrs at 10 uM by flow cytometry. The experiment is classed as cell-based. In outline: (§3)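 Cells were treated for 48 h, stained with propidium iodide, and DNA content was analysed by flow cytometry. Cells with 8N and 16N DNA content were scored as a readout of defective cytokinesis.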
In general terms: A flow cytometer gives signals particle by particle.

For experiment [13], the target named is Aurora kinase B/Inner centromere protein (Homo sapiens, UniProt Q96GD4). The experiment in a line: Inhibition of Aurora-B/INCENP (unknown origin) using biotinylated STK2 substrate incubated for 30 mins by HTRF assay. It is filed as protein-complex assay. In outline: as §2
Experiment [14] concerns the target T4, Aurora kinase B. Put plainly: Inhibition of Aurora B kinase in human HeLa Kyoto cells assessed as induction of accumulation of cells at 16N DNA contant incubated for 48 hrs at 10 uM by flow cytometry. The experiment is classed as cell-based. In outline: as §3

Activity calls are given as the source filed them. The rule behind the calls is not given here.

T4 sequence (Q96GD4 whole entry): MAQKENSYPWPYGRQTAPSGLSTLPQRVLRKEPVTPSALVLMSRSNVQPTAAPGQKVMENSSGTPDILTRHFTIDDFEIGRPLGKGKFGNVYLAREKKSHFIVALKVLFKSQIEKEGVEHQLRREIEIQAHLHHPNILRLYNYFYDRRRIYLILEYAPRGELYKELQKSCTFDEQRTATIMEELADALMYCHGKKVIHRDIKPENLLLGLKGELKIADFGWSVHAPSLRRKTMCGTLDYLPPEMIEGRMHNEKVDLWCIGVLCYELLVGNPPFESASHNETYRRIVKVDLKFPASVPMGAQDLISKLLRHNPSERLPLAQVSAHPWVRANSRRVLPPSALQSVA
Chain of Aurora kinase B/Inner centromere protein (Q96GD4 whole entry): as above
Chain of Aurora kinase B/Inner centromere protein (Q9NQS7 whole entry, further chain): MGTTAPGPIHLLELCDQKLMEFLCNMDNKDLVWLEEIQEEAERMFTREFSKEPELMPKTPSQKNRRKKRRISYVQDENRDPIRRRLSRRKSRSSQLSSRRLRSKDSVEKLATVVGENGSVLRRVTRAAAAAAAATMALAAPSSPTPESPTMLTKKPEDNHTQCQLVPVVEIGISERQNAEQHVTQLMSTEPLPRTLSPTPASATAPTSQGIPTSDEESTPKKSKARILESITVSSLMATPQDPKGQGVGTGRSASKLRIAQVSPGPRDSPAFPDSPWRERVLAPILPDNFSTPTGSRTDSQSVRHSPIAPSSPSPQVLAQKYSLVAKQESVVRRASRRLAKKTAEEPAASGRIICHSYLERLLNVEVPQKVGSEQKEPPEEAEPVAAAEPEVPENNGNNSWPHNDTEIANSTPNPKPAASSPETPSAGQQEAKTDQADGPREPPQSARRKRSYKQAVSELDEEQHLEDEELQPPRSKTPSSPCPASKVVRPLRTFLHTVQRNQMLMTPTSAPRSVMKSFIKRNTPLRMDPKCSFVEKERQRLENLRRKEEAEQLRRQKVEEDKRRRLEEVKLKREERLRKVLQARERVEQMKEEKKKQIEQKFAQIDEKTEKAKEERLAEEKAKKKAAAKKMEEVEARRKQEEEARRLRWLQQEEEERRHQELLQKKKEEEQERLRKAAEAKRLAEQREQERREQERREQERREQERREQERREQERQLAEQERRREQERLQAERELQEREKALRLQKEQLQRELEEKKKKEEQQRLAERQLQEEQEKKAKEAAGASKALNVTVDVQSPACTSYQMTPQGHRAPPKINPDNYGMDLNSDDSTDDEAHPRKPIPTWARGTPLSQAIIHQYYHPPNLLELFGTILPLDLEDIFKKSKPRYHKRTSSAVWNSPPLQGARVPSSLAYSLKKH

For the compound `CCc1ccc(/N=C2\S/C(=C\c3ccnc(Nc4ccc(C(=O)O)cn4)c3)C(=O)N2C)cc1`, the concentration for half-maximal inhibition (IC50) (in general, the concentration that inhibits the measured activity by half) is 760 nM in [1]; over 25000 nM in experiment [7]; 1400 nM in experiment [9]; 1.7 nM in [10]; 2 nM in experiment [11]; 150 nM in [13]. For the same compound, in [2], the outcome was Active. Also, in experiment [3], the Drug metabolism was 50%. Besides, the Stability result in [3] was “Stable”. In [4], the Retention time is 1.29 min. In addition, in experiment [5], the Activity result was “Dose-dependent effect”. Also, the equilibrium dissociation constant (Kd) (as a rule, the concentration at which binding is half-saturated) in experiment [6] amounted to 10.8 nM. Further, the Ratio IC50 in [8] turned out to be 75. Besides, the inhibition entry in experiment [12] and in experiment [14] was “Active” in each case.
